Compound activity from PubChem.
Shown are actives, neighbours in structure and some others; about 10% of the full set was active somewhere.
WT yeast gro inh: growth inhibition of WT yeast, mitochondrial fusion screen. mitochondrial fusion phenotypic screen, WT strain. inhibition, % at 10 µM. hit rate 2.1% among 190,000. AID 1362; in the data active means inhibition above about 58%; tested in S. cerevisiae
PMI act hi M6P: PMI (human) activation, high substrate | P34949 | activation factor at 20 µM | hit rate 0.34% among 190,000 | coupled PMI enzyme assay, resazurin fluorescence, 20 min; active compounds read high; 1 = untreated enzyme, 0 = substrate-free blank | AID 1216;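 active means activation factor of 2 or more at 20 µM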
Target sequence (P34949 whole entry, looked up): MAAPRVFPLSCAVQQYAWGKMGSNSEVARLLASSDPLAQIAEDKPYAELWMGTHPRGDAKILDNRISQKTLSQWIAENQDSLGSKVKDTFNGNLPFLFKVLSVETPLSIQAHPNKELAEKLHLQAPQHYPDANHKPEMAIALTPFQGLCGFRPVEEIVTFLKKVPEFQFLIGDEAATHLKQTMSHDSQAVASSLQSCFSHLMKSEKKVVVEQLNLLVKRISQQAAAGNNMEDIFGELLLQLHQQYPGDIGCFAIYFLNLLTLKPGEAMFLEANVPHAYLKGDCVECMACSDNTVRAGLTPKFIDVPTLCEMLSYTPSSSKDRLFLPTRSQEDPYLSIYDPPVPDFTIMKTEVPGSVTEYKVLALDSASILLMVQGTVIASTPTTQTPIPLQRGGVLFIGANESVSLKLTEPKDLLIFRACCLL
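assay system = human phosphomannose isomerase with PGI, G6PDH, diaphorase coupling enzymes | quantity = 15 ng/mL PMI | incubation = enzyme reaction with compound 20 min at room temperature | medium = HEPES pH 7.4 buffer with MgCl2 and Tween-20 | compound dosing = one concentration, 20 µM, in 1% DMSO | measured by = Diaphorase-driven resazurin-to-resorufin fluorescence, excitation 544, emission 590 nm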
Diaphorase act: activates diaphorase or chemically reduces, flagging diaphorase assay artifacts; Diaphorase/resazurin coupled assay, resorufin fluorescence, 16 min; active compounds read high; 1 = vehicle wells, 0 = NADH-free wells; activation factor at 20 µM; hit rate 0.005% among 190,000; AID 1229;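 active means diaphorase activity raised at least twofold by the compound at 20 µM; inactive means activation factor below 2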
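Assay system: bacterial diaphorase enzyme (C. kluyveri) / Input: enzyme 0.07 U/mL final / Medium: 50 mM HEPES pH 7.4 with 4.542 mM MgCl2, 0.005% Tween 20 / Doses: single compound dose of 20 µM, 1% DMSO final / Incubation: 16 min enzyme reaction, ambient temperature / Signal: fluorescence, excitation 544 nm and emission 590 nm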
L major viab: reduces viability of Leishmania major promastigotes | resazurin fluorescence viability | hit rate 9% among 200,000 | inhibition, % at 10 µM; in the data active means inhibition above about 50%;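 further: promastigotes grown with compound for 44 hours at 28 °C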
PMI act: phosphomannose isomerase (human) activation; P34949; purified human PMI, coupled resazurin fluorescence, 20 min; active compounds read high; 1 = vehicle control, 0 substrate-free wells; activation factor at 20 µM; hit rate 0.005% among 190,000; AID 1214;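 active means activation factor of 2 or more at 20 µM, relative to plate controls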
Starred values were filed as active, the others as inactive; . = no result given.

SMILES | WT yeast gro inh | PMI act hi M6P | Diaphorase act | L major viab | PMI act
C1CCC(n2nnnc2CN2CCN(C3CCCC3)CC2)CC1 | -17 | 1 | 0.9 | 90* | 1
CCN1/C(=C/c2sc(-c3ccccc3C)c[n+]2C)Sc2ccccc21 | 77* | 0.8 | 1.1 | 100* | 0.8
CCOC(=O)c1c(-c2ccccc2)csc1NC(=O)CSc1nnc(C)s1 | 50 | 0.9 | 0.8 | 7 | 0.9
N#CCCN(CCN1CCCC1)S(=O)(=O)c1ccc(-c2ccc([N+](=O)[O-])cc2)cc1 | 3 | 0.9 | 1 | 93* | 0.8
COc1ccc(C(=S)N2CCCCCC2)cc1 | 6 | 1 | 0.8 | -2 | 0.9
Fc1ccc(N/N=C2/CC(c3ccccc3)Oc3ccccc32)c(F)c1 (centres undefined) | 53 | 2.5* | 0.9 | 72* | 1.7
O=C(NCCCN1CCOCC1)c1sc2cc([N+](=O)[O-])ccc2c1Cl | 16 | 0.9 | 0.9 | 86* | 0.7
Cc1ccc2c(c1)/C(=N/OS(=O)(=O)c1ccccc1)CCS2 | . | . | . | -9 | .
CC1CC2=C(NC(=S)NC2c2cccc(F)c2)/C(=C/c2cccc(F)c2)C1 (centres undefined) | 61* | 1.5 | 0.8 | 28 | 1.4
CC(=O)N1C(=O)N(C(C)=O)C2C1N(C)C(=O)N2C(C)=O (centres undefined) | -11 | 0.9 | 1 | -7 | 0.9
Clc1cc(Br)ccc1OCCN1CCOCC1 | -2 | 0.9 | 0.8 | 93* | 1
O=[N+]([O-])c1ccccc1S(=O)(=O)N1CCN(Cc2ccsc2)CC1 | 2 | 0.9 | 0.8 | 4 | 0.9
CCn1cc(C=C2C(=O)c3ccccc3C2=O)c2ccccc21 | 11 | 0.8 | 0.8 | -4 | 0.9
CC1CCCN(CCCCOc2cccc(Br)c2)C1 (centres undefined) | 41 | 1.1 | 1 | 99* | 1.1
CCN(CCCNC(=O)COc1cc(=O)n(CC)c2ccccc12)c1ccccc1 | 1 | 0.9 | 0.8 | 53* | 0.9
CCOC(=O)N1CCC(NC(=O)c2cc3cc4cc(OC)ccc4nc3o2)CC1 | 7 | 0.9 | 0.9 | 32 | 0.9
Cc1cc(OCC(=O)Nc2ccncc2)cc(C)c1Br | 74* | 1 | 0.9 | 16 | 0.9
c1cncc(-c2ccnc3ncnn23)c1 | -4 | 1 | 1 | -4 | 1.1
CCN(CC)C(=O)CSc1nnc(COc2cccc(C)c2)n1C | -6 | 1 | 0.8 | -3 | 1
COc1ccc(NC(=S)N/N=C/c2ccc(F)cc2)cc1OC | 8 | 0.9 | 0.9 | -3 | 1
CN1CCN(C(=O)c2cc(COc3c(F)cccc3F)on2)CC1c1ccccc1 (centres undefined) | 79* | . | . | 2 | .
Cc1cccc(NC(=O)c2ccccc2OCC(=O)N2CCCC2)c1C | 14 | 1.1 | 1 | -8 | 1
COc1ccc(C(=O)C2CCCN(Cc3cccn3-c3ccc(Cl)cn3)C2)c(OC)c1 (centres undefined) | 44 | 1 | 1 | 95* | 1
O=C(c1ccc(S(=O)(=O)Cc2cc(F)ccc2F)c([N+](=O)[O-])c1)N1CCCCC1 | -29 | 0.8 | 0.9 | 78* | 0.8
Cc1cccc(Nc2nnc(SCC(=O)NC(=O)Nc3ccc4c(c3)OCCO4)s2)c1 | -4 | 0.9 | 1 | 28 | 0.9
SMILES | WT yeast gro inh | PMI act hi M6P | Diaphorase act | L major viab | PMI act
CCN1C(=O)S/C(=C/c2cn(C)c3ccccc23)C1=O | -6 | 0.9 | 0.9 | 82* | 0.9
COc1ccc(OCC(O)Cn2cnc(-c3ccc(Br)cc3)c2)cc1 (centres undefined) | -14 | 0.9 | 0.8 | -3 | 0.9
C=CCN(CC=C)C(=O)c1c(OC)cccc1OC | -7 | 1 | 0.9 | 1 | 1
CCN(CC)CC#CCC(O)(c1ccccc1)C1CCCC1 (centres undefined) | -13 | 1.1 | 0.9 | 73* | 1.2
Cc1ccc(Nc2nc(Cl)nc(N(C)C#N)n2)cc1 | 8 | 1 | 0.9 | 97* | 1
O=[N+]([O-])c1c(C(Cl)Cl)nn(-c2ccc(Cl)cc2)c1N1CCCCC1 | 75* | 1.1 | 0.9 | 10 | 1
COc1cc(C(=O)NC(=S)Nc2ccc(N3CCCC3)cc2)cc(OC)c1OC | 26 | 0.9 | 0.9 | 8 | 0.7
Cc1cccc(C(=O)Nc2nnc(-c3cccnc3)o2)c1 | 6 | 1.1 | 0.9 | 65* | 1.1
CCOC(=O)C1(Cc2ccccc2)CCN(Cc2ccon2)CC1 | -6 | . | . | 21 | .
COC(=O)c1ccccc1-n1cccc1C(=O)NP(=O)(N1CCOCC1)N1CCOCC1 | -32 | 1.1 | 1.1 | -4 | 1.1
CCCCCCNS(=O)(=O)c1ccc(NC(=O)C2CCCO2)cc1 (centres undefined) | -4 | 1 | 0.8 | -7 | 1
CCN(CC)CCC(=O)c1ccc(F)cc1 | 10 | 0.6 | 0.9 | 80* | 0.6
Cc1ccccc1Nc1c(-c2ccncc2)nc2ccc(Br)cn12 | 17 | 1 | 0.9 | 96* | 0.9
COc1ccc(OC)c(NC(=O)CN(c2ccc(C)cc2)S(=O)(=O)c2c(C)noc2C)c1 | 25 | 0.9 | 0.7 | 75* | 0.9
Cc1cc(C)c(CSc2ncnc3nc[nH]c23)c(C)c1 | 69* | . | . | -3 | .
Cn1c(-c2ccc3c(c2)OCO3)cnc1N | 56 | 0.9 | 1 | 7 | 0.9
Cc1cc(NC(=O)CCc2ccccc2)c([N+](=O)[O-])cc1C | 22 | 0.9 | 0.8 | 51* | 0.9
O=C(NC1CC1)C1=C[C@H](c2ccc(C(F)(F)F)cc2)C[C@H](OCc2ccc(CO)cc2)O1 | -7 | 0.8 | 0.8 | 5 | 0.9
O=C(CCCc1ccccc1)Nc1ccc2c(c1)OCCO2 | 29 | 1 | 0.9 | -3 | 0.9
CN(C)c1ccc(C(C(=O)NC(C)(C)C)N(C(=O)c2csnn2)C2CC2)cc1 (centres undefined) | 8 | 1 | 1 | 53* | 1
O=C(O)c1sc2ncccc2c1OCc1ccccc1 | -2 | 1 | 0.8 | -6 | 1
COC(CNC(=O)c1ccc(N2CCC3(CC2)OCCO3)c([N+](=O)[O-])c1)OC | 4 | 0.8 | 0.9 | 60* | 0.9
CCCCCNc1nc(N2CCCC2)c2c(c1C#N)CCN(C)C2 | 50 | 0.6 | 0.9 | 56* | 1
